Data published in ChEMBL document CHEMBL2021862, “5-imino-1,2,4-thiadiazoles: first small molecules as substrate competitive inhibitors of glycogen synthase kinase 3” (J Med Chem, 2012).
Calls of active or inactive are those of the source. The calls are words filed in the database; no cut-off is given here.

Columns and labels:
[1] = Effective permeability across porcine polar brain lipid after 4 hrs by PAMPA; settings: pig; for Papp at 4 h: PAMPA; for Peff: pampa, 4 h
[2] = target: T1, Glycogen synthase kinase-3 beta (Homo sapiens, UniProt P49841); experiment: Inhibition of human recombinant GSK3beta at 10 uM after 30 mins by luminescence assay in presence of ATP
In short: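 Human recombinant GSK-3β (20 ng) with prephosphorylated polypeptide substrate 25 μM and ATP 1 μM in 50 mM HEPES pH 7.5, 1 mM EDTA, 1 mM EGTA, 15 mM Mg acetate. Final DMSO ≤1%. Incubated 30 min at 30 °C, stopped with Kinase-Glo reagent, and luminescence read after 10 min. Inhibition is relative to the no-inhibitor maximum. IC50 is the concentration giving 50% activity loss.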
Target sequence in this assay (P49841 whole entry, looked up): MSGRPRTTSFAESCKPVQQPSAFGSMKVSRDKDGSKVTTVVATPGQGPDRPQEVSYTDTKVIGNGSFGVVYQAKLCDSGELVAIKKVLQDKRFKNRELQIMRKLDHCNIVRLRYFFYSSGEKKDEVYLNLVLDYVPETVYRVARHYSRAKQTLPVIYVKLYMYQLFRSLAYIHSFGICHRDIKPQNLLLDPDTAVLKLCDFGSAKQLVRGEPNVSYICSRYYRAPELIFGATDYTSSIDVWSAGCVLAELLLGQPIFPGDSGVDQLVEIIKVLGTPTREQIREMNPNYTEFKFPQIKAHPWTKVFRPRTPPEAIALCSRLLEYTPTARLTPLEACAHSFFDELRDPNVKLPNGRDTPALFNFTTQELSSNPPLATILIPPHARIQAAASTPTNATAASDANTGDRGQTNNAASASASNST

[3] = test system: NSC; experiment: Neurogenic activity in rat hippocampal NSC assessed as increase in beta-tubulin after 24 hrs by DAPI staining-based immunocytometric analysis; format: functional, cell-based; settings: Hippocampus
In short: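 Neurospheres from adult rat hippocampus were expanded in DMEM/F12 with EGF and FGF (10 ng/mL each) and B27, and treated with compound. Spheres were plated on poly-L-lysine without growth factors. Cells were fixed in 4% paraformaldehyde, permeabilized with 0.1% Triton X-100, stained with anti-β-tubulin (Tuj1) and an Alexa secondary, counterstained with DAPI, and imaged by confocal microscopy.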

[4] = test system: Astrocyte; experiment: Neuroprotective activity in rat astrocytes assessed as decrease in LPS-induced nitrite production at 28 to 52 ug/ml after 24 hrs administered 1 hr before LPS challenge by Griess method; format: functional, cell-based
In short: (§1)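 Astrocytes and microglia were from neonatal (P2) rat cortex, separated by shaking; microglia received 10 ng/mL GM-CSF. Purity >98% (OX42/GFAP). Cells were pretreated 1 h with compound, then given LPS for 24 h. Supernatant was mixed 1:1 with Griess reagent, left 15 min at room temperature, and absorbance read at 492/540 nm.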

[5] = target: T1, Glycogen synthase kinase-3 beta; experiment: Non-competitive inhibition of human recombinant GSK3beta at 10 uM after 30 mins by Michaelis-Menten equation in presence of 1 to 50 uM ATP; settings: 0.4 to 2 uM, in the assay text read “at 0.4 to 2 uM” for “at 10 uM”
In short: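 Double-reciprocal kinetics on GSK-3β using the ADP-Glo kinase assay. ATP was varied from 1 to 50 μM and inhibitor from 0.4 to 2 μM, with GS-2 fixed at 12.5 μM. Each point is the mean of two experiments, each run in duplicate.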
Target sequence in this assay (P49841 whole entry, looked up): as above

[6] = test system: Cortical neurone; experiment: Neuroprotective activity in rat cortical neurons assessed as decrease in LPS-induced nitrite production at 28 to 52 ug/ml after 24 hrs administered 1 hr before LPS challenge by Griess method; format: functional
In short: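 Cortical neurons from E18 rats were grown in Neurobasal/B-27 at 37 °C, 5% CO2 for 1 week. They were pretreated 1 h with compound, then exposed to supernatant from LPS-stimulated microglia. After 24 h, nitrite in the medium was measured by Griess reaction (equal volume reagent, 15 min room temperature, absorbance 492/540 nm).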

[7] = target: T1, Glycogen synthase kinase-3 beta; experiment: Competitive inhibition of human recombinant GSK3beta at 0.5 to 2.5 uM after 30 mins by Michaelis-Menten equation in presence of 1 uM ATP
Target sequence in this assay (P49841 whole entry, looked up): as above

[8] = test system: Microglia; experiment: Neuroprotective activity in rat microglia cells assessed as decrease in LPS-induced nitrite production at 28 to 52 ug/ml after 24 hrs administered 1 hr before LPS challenge by Griess method; format: functional, cell-based; in short: as §1
[9] = target: T1, Glycogen synthase kinase-3 beta; experiment: Inhibition of human recombinant GSK3beta after 30 mins by luminescence assay in presence of ATP
Target sequence in this assay (P49841 whole entry): as the sequence (P49841 whole entry, looked up) above

Structure (SMILES)	inhibition [2]	IC50 [9]	other results
CN1C(C(=O)Nc2ccccn2)=C(O)c2ccccc2S1(=O)=O [PIROXICAM]			Papp at 4 h [1]: 1.7 ×10⁻⁶ cm/s
OCCNC(=S)N/C(=N/c1ccccc1)c1ccccc1	inactive		
OCC/N=c1\nc(-c2ccccc2)n(-c2ccccc2)s1	> 60%		Activity [3]: Active; Activity [4]: Active; inhibition [5]: Active; Activity [6]: Active; inhibition [7]: Active; Activity [8]: Active
CCOC(=O)C/N=c1\nc(-c2ccccc2)n(-c2ccccc2)s1 [listing 1 of 2 here]	> 60%		Activity [3]: Active; Activity [4]: Active; Activity [6]: Active; Activity [8]: Active
Br.COc1ccc(-n2s/c(=N/Cc3cccnc3)nc2-c2ccccc2)cc1	> 60%	4100 nM	Papp at 4 h [1]: 6.3 ×10⁻⁶ cm/s
CCOC(=O)C/N=c1\nc(-c2ccccc2)n(-c2ccccc2)s1 [listing 2 of 2 here]		1800 nM	
CCOC(=O)CNC(=S)N/C(=N/c1ccc(OC)cc1)c1ccccc1	inactive		
c1ccc(-n2s/c(=N/Cc3cccnc3)nc2-c2cccc3ccccc23)cc1 [listing 1 of 3 here]	> 60%		
COc1ccc(/C(=N\c2ccccc2)NC(=S)NCCO)cc1	inactive		
Br.OCC/N=c1\nc(-c2cccc3ccccc23)n(-c2ccccc2)s1	> 60%	300 nM	Papp at 4 h [1]: 10.2 ×10⁻⁶ cm/s
Br.c1ccc(-c2n/c(=N\Cc3cccnc3)sn2-c2ccccc2)cc1	> 60%	1300 nM	Activity [3]: Active; Activity [4]: Active; inhibition [5]: Active; Activity [6]: Active; inhibition [7]: Active; Papp at 4 h [1]: 10.7 ×10⁻⁶ cm/s; Activity [8]: Active
Br.COc1ccc(-c2n/c(=N\c3ccccc3)sn2-c2ccccc2)cc1	> 60%	1100 nM	Peff [1]: ND(Insoluble)
Br.Cc1n/c(=N\Cc2cccnc2)sn1-c1ccccc1	> 60%	600 nM	Papp at 4 h [1]: 5.3 ×10⁻⁶ cm/s
S=C(NCCN1CCOCC1)N/C(=N/c1ccccc1)c1ccccc1	inactive		
Cn1c(=O)c2c(ncn2C)n(C)c1=O [CAFFEINE]			Papp at 4 h [1]: 1.6 ×10⁻⁶ cm/s
OCC/N=c1\nc(-c2ccccc2)n(-c2cccc3ccccc23)s1	> 60%	300 nM	
CCCCCNC(=S)N/C(=N/c1ccccc1)c1ccccc1	inactive		
Cl.OCC/N=c1\nc(-c2ccccc2)n(-c2ccccc2)s1		600 nM	Papp at 4 h [1]: 13.6 ×10⁻⁶ cm/s
S=C(N/C(=N/c1ccccc1)c1ccccc1)NC1CCCCC1	inactive		
S=C(NCc1cccnc1)N/C(=N/c1cccc2ccccc12)c1ccccc1	inactive		
OCCNC(=S)N/C(=N/c1cccc2ccccc12)c1ccccc1	inactive		
Br.COc1ccc(-n2s/c(=N/CCO)nc2-c2ccccc2)cc1	> 60%	4600 nM	Activity [3]: Active; Activity [4]: Active; Activity [6]: Active; Papp at 4 h [1]: 13.4 ×10⁻⁶ cm/s; Activity [8]: Active

Structure (SMILES)	inhibition [2]	IC50 [9]	other results
Br.CCOC(=O)C/N=c1\nc(-c2ccc(OC)cc2)n(-c2ccccc2)s1	> 60%	500 nM	Papp at 4 h [1]: 4 ×10⁻⁶ cm/s
S=C(N/C(=N/c1ccccc1)c1ccccc1)Nc1ccccn1	inactive		
c1ccc(-n2s/c(=N/Cc3cccnc3)nc2-c2cccc3ccccc23)cc1 [listing 2 of 3 here]		900 nM	
COc1ccc(/N=C(/NC(=S)NCCO)c2ccccc2)cc1	inactive		
c1ccc(-c2n/c(=N\Cc3cccnc3)sn2-c2cccc3ccccc23)cc1	> 60%	2000 nM	
c1ccc(/N=c2\nc(-c3ccccc3)n(-c3ccccc3)s2)cc1	> 60%		Peff [1]: ND(Insoluble)
CCOC(=O)CNC(=S)N/C(=N/c1ccccc1)c1ccc(OC)cc1	inactive		
c1ccc(/N=C(/N=c2/nc3ccccn3s2)c2ccccc2)cc1	14%		
CCCCC/N=c1\nc(-c2ccccc2)n(-c2ccccc2)s1	> 60%	1400 nM	
Br.FC(F)(F)c1ccc(-c2n/c(=N\Cc3cccnc3)sn2-c2ccccc2)cc1	> 60%	1600 nM	Peff [1]: ND(Insoluble)
COc1ccc(/C(=N\c2ccccc2)NC(=S)Nc2ccccc2)cc1	inactive		
COc1ccc(/C(=N\c2ccccc2)NC(=S)NCc2cccnc2)cc1	inactive		
CCCCC/N=c1\nc(-c2ccc(OC)cc2)n(-c2ccccc2)s1.Cl		1100 nM	Papp at 4 h [1]: 8.5 ×10⁻⁶ cm/s
OCCNC(=S)N/C(=N/c1ccccc1)c1cccc2ccccc12	inactive		
Br.COc1ccc(-c2n/c(=N\Cc3cccnc3)sn2-c2ccccc2)cc1	> 60%	1200 nM	Papp at 4 h [1]: 4.8 ×10⁻⁶ cm/s
C/C(=N\c1ccccc1)NC(=S)NCc1cccnc1	inactive		
FC(F)(F)c1ccc(/C(=N\c2ccccc2)NC(=S)NCc2cccnc2)cc1	inactive		
CCCCC/N=c1\nc(-c2ccc(OC)cc2)n(-c2ccccc2)s1 [listing 1 of 2 here]		300 nM	
NC(=S)N/C(=N/c1ccccc1)c1ccccc1	inactive		
Br.COc1ccc(-c2n/c(=N\CCO)sn2-c2ccccc2)cc1	> 60%	1200 nM	Papp at 4 h [1]: 13.7 ×10⁻⁶ cm/s
CCOC(=O)CNC(=S)N/C(=N/c1ccc([N+](=O)[O-])cc1)c1ccccc1	inactive		
Br.c1ccc(-c2n/c(=N\C3CCCCC3)sn2-c2ccccc2)cc1	> 60%	2100 nM	Peff [1]: ND(Insoluble)

Structure (SMILES)	inhibition [2]	IC50 [9]	other results
O=[N+]([O-])c1ccc(-n2s/c(=N/Cc3cccnc3)nc2-c2ccccc2)cc1	> 60%	1000 nM	
O=[N+]([O-])c1ccc(/N=C(/NC(=S)NCc2cccnc2)c2ccccc2)cc1	inactive		
c1ccc(-n2s/c(=N/Cc3cccnc3)nc2-c2cccc3ccccc23)cc1 [listing 3 of 3 here]		2100 nM	
CCCCCNC(=S)N/C(=N/c1ccccc1)c1ccc(OC)cc1	inactive		
Br.c1ccc(/N=c2/nc(-c3ccccc3)n(-c3ccccc3)s2)cc1	> 60%		Peff [1]: ND(Insoluble)
S=C(N/C(=N/c1ccccc1)c1ccccc1)Nc1ccccc1	inactive		
CCCCC/N=c1\nc(-c2ccc(OC)cc2)n(-c2ccccc2)s1 [listing 2 of 2 here]	> 60%		
CCCCC/C(=N\c1ccccc1)NC(=S)NCc1cccnc1	inactive		
CCCCCc1n/c(=N\Cc2cccnc2)sn1-c1ccccc1	> 60%	800 nM	
COc1ccc(/N=C(/NC(=S)NCc2cccnc2)c2ccccc2)cc1	inactive		
Br.CCOC(=O)C/N=c1\nc(-c2ccccc2)n(-c2ccc(OC)cc2)s1	> 60%	2000 nM	Papp at 4 h [1]: 4.4 ×10⁻⁶ cm/s
CNCCCN1c2ccccc2CCc2ccccc21 [DESIPRAMINE]			Papp at 4 h [1]: 14.9 ×10⁻⁶ cm/s
Br.c1ccc(-c2n/c(=N\CCN3CCOCC3)sn2-c2ccccc2)cc1	> 60%	900 nM	inhibition [5]: Active; inhibition [7]: Active; Papp at 4 h [1]: 7.2 ×10⁻⁶ cm/s
S=C(NCc1cccnc1)N/C(=N/c1ccccc1)c1ccccc1	inactive		
Br.N=c1nc(-c2ccccc2)n(-c2ccccc2)s1	> 60%	600 nM	Papp at 4 h [1]: 9.1 ×10⁻⁶ cm/s
CCOC(=O)CNC(=S)N/C(=N/c1ccccc1)c1ccccc1	inactive		
c1ccc(Cn2s/c(=N/Cc3cccnc3)nc2-c2ccccc2)cc1	> 60%	1100 nM	
Br.OCC/N=c1\nc(-c2ccccc2)n(-c2ccccc2)s1		2000 nM	Papp at 4 h [1]: 15.8 ×10⁻⁶ cm/s
S=C(NCc1cccnc1)N/C(=N/Cc1ccccc1)c1ccccc1	inactive		
Br.CCOC(=O)C/N=c1\nc(-c2ccccc2)n(-c2ccccc2)s1		7000 nM	Papp at 4 h [1]: 6.2 ×10⁻⁶ cm/s
S=C(NCc1cccnc1)N/C(=N/c1ccccc1)c1cccc2ccccc12	inactive		
CCOC(=O)C/N=c1\nc(-c2ccccc2)n(-c2ccc([N+](=O)[O-])cc2)s1	> 60%	1000 nM	
